Here are results for five compounds from PMC4981430 (Neuropharmacology, 2016).

In general, EC50 refers to the midpoint of the concentration-response curve. As a reminder, the Emax is the greatest response seen or fitted, relative to the assay's reference. By IC50 is commonly meant the concentration that gives 50% inhibition. A higher IC50 goes with weaker potency in that assay.

Data set [1] has as its target T1, α1β2γ2 GABAARs (Rattus norvegicus, UniProt P18508+P62813). As to the kind of experiment: Whole-cell patch-clamp, potentiation of GABA. Format: cell-based. As to conditions: for Emax: HEK293, read-out: Electrophysiology Emax (potentiation).
Data set [2] relates to α1β2γ2, α2β3γ2, α3β3γ2 and α5β2γ2 GABAARs. Briefly: Whole-cell patch-clamp in HEK293 cells, statements across the GABAAR subtypes. The data set is classed as cell-based, rat. The note with it: up to 3 μM for DZP, and 20 μM for CBZ and NDMC. Background: Patch clamp records ionic current or voltage across a cell membrane.
The next data set deals with α5β2γ2 GABAARs (Rattus norvegicus, UniProt P18508+P19969). Briefly: Whole-cell patch-clamp, potentiation of GABA. The data set is classed as cell-based. The note with it: for Emax: HEK293, read-out: Electrophysiology Emax (potentiation).
Data set [3] addresses T2, α2β3γ2 GABAARs (Rattus norvegicus, UniProt P18508+P23576). Briefly: Whole-cell patch-clamp, potentiation of GABA. The data set is classed as cell-based. The note with it: for Emax: HEK293, read-out: Electrophysiology Emax (potentiation).
The target of data set [4] is T2, α2β3γ2 GABAARs. Briefly: [3H]flunitrazepam binding to membranes of transfected HEK293 cells, α2β3γ2.
Data set [5] concerns the target T1, α1β2γ2 GABAARs. As to the kind of experiment: [3H]flunitrazepam binding to membranes of transfected HEK293 cells, α1β2γ2.
A further data set deals with human GABAARs. As to conditions: human GABAARs in Xenopus laevis oocytes; ref Hammer et al., 2015; cited from earlier work.
Another data set concerns the target α3β3γ2 GABAARs (Rattus norvegicus, UniProt P18508+P20236). Briefly: Whole-cell patch-clamp, potentiation of GABA. The data set is classed as cell-based.
The subject of data set [6] is locomotor activity of mice. Briefly: Locomotor activity in the open field test. Format: in vivo, mouse.
Data set [7] deals with CCI model of neuropathic pain, mechanical hyperalgesia. As to the kind of experiment: Mechanical hyperalgesia. The data set is classed as in vivo, mouse. As to conditions: GABAAR α1(H→R) point-mutated mice, von-Frey filament stimulation, p.o. The method in brief: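 Left sciatic nerve constricted proximal to the trifurcation with three loose 5-0 silk ligatures. Mice 7–10 weeks old, both sexes, wild-type or α1(H→R) point-mutated, tested blinded 7–14 days later. Dosing p.o. as a suspension in 0.9% saline/1% Tween80. Paw withdrawal threshold measured with electronic von Frey filament #7, 3–4 readings per time point. Expressed as %MPE using pre-CCI and pre-drug thresholds.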

The test system of data set [8] is recombinant α2β3γ2 GABAARs. As to conditions: cited from earlier work; for Potentiation of recombinant α2β3γ2 GABAARs, relative to chlordiazepoxide: % of that of chlordiazepoxide, ref Atack et al.

Read-outs that look alike come from different tables or passages of the source.

T2 sequence (P23576 29-451): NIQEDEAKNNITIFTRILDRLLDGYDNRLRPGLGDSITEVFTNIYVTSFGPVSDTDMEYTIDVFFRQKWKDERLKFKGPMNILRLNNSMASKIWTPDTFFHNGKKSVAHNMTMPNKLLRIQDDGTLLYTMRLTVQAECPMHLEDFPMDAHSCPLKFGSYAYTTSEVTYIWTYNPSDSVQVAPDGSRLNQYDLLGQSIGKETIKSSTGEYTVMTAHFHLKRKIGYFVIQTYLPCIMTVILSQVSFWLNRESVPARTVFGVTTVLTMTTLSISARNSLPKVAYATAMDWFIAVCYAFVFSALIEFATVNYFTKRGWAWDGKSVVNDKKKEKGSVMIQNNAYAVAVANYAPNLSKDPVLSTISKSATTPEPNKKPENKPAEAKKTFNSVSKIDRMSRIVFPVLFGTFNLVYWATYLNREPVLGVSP
T2 sequence (P63079 26-473 partner): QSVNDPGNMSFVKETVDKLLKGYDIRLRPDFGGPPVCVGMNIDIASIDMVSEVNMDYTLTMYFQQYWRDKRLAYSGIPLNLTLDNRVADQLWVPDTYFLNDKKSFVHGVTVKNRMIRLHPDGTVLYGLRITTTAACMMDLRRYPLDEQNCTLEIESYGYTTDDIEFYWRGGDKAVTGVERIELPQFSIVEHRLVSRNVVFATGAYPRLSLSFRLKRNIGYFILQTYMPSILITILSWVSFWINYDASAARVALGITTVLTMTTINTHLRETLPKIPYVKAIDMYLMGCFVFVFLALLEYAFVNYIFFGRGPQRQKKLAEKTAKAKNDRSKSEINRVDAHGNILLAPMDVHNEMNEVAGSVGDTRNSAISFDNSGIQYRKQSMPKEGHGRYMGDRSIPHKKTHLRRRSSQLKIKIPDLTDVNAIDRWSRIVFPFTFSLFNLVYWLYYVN
T2 sequence (P18508 39-466): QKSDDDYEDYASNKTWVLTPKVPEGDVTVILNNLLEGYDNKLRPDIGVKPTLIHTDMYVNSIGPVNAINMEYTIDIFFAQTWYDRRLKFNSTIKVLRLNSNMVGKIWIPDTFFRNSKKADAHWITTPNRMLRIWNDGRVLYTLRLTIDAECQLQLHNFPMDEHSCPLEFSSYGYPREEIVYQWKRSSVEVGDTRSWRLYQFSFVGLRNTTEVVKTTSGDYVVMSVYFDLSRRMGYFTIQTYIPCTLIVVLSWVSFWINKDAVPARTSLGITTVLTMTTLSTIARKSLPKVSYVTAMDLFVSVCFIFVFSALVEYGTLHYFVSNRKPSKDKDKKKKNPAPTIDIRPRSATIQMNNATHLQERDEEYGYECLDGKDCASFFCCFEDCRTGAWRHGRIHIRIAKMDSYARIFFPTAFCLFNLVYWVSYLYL
T1 sequence (P62813 28-455): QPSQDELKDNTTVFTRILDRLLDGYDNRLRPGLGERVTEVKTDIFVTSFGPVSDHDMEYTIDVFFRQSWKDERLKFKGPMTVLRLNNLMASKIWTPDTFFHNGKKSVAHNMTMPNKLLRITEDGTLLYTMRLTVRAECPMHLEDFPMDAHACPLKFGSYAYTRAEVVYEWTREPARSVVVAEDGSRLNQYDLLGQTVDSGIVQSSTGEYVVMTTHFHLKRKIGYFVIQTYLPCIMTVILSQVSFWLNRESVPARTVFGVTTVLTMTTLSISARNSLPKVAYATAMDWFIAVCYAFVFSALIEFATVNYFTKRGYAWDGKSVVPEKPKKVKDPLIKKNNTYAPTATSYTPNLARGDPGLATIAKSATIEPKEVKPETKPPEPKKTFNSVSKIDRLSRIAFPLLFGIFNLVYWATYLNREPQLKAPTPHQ
T1 sequence (P63138 25-474 partner limits assumed): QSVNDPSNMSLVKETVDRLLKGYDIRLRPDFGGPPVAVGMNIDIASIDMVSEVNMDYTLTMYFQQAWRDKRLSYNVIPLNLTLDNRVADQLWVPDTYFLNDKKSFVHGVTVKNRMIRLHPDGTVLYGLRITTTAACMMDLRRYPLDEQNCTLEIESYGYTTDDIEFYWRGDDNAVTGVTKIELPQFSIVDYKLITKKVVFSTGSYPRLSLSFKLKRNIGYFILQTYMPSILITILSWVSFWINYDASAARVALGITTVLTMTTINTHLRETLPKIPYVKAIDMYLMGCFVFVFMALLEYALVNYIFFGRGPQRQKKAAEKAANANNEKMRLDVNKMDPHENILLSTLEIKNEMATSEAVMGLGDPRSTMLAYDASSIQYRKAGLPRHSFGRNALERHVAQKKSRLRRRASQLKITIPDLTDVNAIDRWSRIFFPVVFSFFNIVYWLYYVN
T1 sequence (P18508 39-466): as the sequence (P18508 39-466) above
α5β2γ2 GABAARs, sequence (P19969 32-464 limits assumed): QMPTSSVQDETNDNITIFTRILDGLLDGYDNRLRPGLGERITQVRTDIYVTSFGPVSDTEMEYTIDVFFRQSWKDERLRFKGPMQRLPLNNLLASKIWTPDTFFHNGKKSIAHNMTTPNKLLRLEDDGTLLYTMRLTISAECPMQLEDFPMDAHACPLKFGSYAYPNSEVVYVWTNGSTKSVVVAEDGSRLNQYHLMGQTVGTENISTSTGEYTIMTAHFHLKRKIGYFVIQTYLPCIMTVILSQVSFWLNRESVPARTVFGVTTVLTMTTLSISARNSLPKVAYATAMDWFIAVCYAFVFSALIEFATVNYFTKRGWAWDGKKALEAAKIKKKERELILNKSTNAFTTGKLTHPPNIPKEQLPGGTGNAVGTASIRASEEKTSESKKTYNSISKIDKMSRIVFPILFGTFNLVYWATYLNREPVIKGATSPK
α5β2γ2 GABAARs, sequence (P63138 25-474 partner limits assumed): as the sequence (P63138 25-474 partner limits assumed) above
α5β2γ2 GABAARs, sequence (P18508 39-466): as the sequence (P18508 39-466) above
α3β3γ2 GABAARs, sequence (P20236 29-493): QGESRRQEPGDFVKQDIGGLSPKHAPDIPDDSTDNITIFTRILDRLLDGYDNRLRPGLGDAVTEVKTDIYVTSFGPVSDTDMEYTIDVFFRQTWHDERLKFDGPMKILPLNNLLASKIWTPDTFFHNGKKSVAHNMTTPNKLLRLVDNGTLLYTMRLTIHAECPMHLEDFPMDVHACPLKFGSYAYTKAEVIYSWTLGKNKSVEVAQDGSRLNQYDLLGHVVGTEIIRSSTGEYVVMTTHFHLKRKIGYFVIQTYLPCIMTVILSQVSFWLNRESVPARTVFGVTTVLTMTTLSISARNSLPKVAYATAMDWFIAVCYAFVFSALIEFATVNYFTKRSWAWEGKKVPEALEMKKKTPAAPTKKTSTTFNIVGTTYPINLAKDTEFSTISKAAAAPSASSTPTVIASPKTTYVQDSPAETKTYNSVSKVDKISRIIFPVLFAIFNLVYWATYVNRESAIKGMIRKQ
α3β3γ2 GABAARs, sequence (P63079 26-473 partner): as the sequence (P63079 26-473 partner) above
α3β3γ2 GABAARs, sequence (P18508 39-466): as the sequence (P18508 39-466) above

Consider `CN1C(=O)CC(=O)N(c2ccccc2)c2cc(Cl)ccc21` [CBZ, clobazam], for which the EC50 at α1β2γ2 GABAARs [1] turned out to be 610 ± 200 nM; on α5β2γ2 GABAARs, 500 ± 120 nM; on α2β3γ2 GABAARs [3], 390 ± 190 nM; on α3β3γ2 GABAARs, 1100 ± 320 nM. The maximal response (Emax) on α1β2γ2 GABAARs [1] was 171 ± 17%; at α5β2γ2 GABAARs, 157 ± 11%; at α2β3γ2 GABAARs [3], 134 ± 16%. Besides, the “Direct activation of GABAAR currents” value in data set [2] is on record as “did not directly activate GABAAR currents”. The α2/α1 selectivity on α2β3γ2 GABAARs [3] (determined as Emax(α2)/Emax(α1)) was determined as 0.78 ± 0.12. Also, the IC50 was found to be 390 ± 80 nM on α2β3γ2 GABAARs [4] and 430 ± 130 nM on α1β2γ2 GABAARs [5]. Moreover, in the data set with human GABAARs, the α2/α1 selectivity ratio was 1.02 ± 0.05.
Consider `CN1C(=O)CN=C(c2ccccc2)c2cc(Cl)ccc21` [DZP, diazepam], for which the Emax on α1β2γ2 GABAARs [1] was determined as 141 ± 17%; on α5β2γ2 GABAARs, 100 ± 6.4%; on α2β3γ2 GABAARs [3], 123 ± 11%. The “Direct activation of GABAAR currents” value in data set [2] is given as “did not directly activate GABAAR currents”. Moreover, the “Dose at which reduction in locomotor activity reached statistical significance” value in data set [6] (129X1/SvJ mice, p.o., 72-120 min) was ≥ 10 mg/kg; in [6] (C57BL/6J mice, p.o., 72-120 min), 1 mg/kg. In addition, the “Effect on locomotor activity” value in [6] (C57BL/6J mice, 3, 10 and 30 mg kg−1 p.o., 72-120 min) is “dose-dependent reduction in locomotor activity”. The “Effect on locomotor activity in HRRR mice” value in data set [6] (HRRR triple point-mutated mice (only α1GABAARs BDZ-sensitive), 3–10 mg kg−1 p.o.) is recorded as “completely suppressed”. Moreover, the “Effect on locomotor activity in RHRR mice” value in data set [6] (RHRR triple point-mutated mice (only α2GABAARs BDZ-sensitive), p.o.) is on record as “increased locomotion”. For the same compound, the “Dose reducing locomotor activity in RRRR mice” value in data set [6] (quadruple point-mutated RRRR mice, p.o.) was ≥ 30 mg/kg. Besides, in data set [6] (triple (H→R) point-mutated mice, only α1GABAARs BDZ-sensitive, p.o.), the ED50 sedation was determined as 0.59 ± 0.08 mg/kg. This compound also registered an ED50 antihyperalgesia in [7] of 3.4 ± 1.3 mg/kg. Further, the “Electrophysiology Emax (potentiation)” value on α3β3γ2 GABAARs (α3β3γ2, GABA at EC10, mean ± SD) turned out to be 227 ± 15%.
As for `Cn1ncnc1COc1nn2c(-c3cc(F)ccc3F)nnc2cc1C(C)(C)C` [L-838,417], the “Potentiation of recombinant α2β3γ2 GABAARs” value in [8] (ref McKernan et al., 2000) was “about 40%”.
As for `CCn1ncnc1COc1nn2c(-c3ccccc3F)nnc2cc1C(C)(C)C` [TPA023, 7-(1,1-Dimethylethyl)-6-(2-ethyl-2H-1,2,4-triazol-3-ylmethoxy)-3-(2-fluor ophenyl)-1,2,4-triazolo[4,3-b]pyridazine], in data set [8] (2006), the “Potentiation of recombinant α2β3γ2 GABAARs, relative to chlordiazepoxide” value is 11%.
As for `CC(C)(O)c1cnn2c(-c3ccc(F)c(-c4c(F)cccc4C#N)c3)cnc2n1` [TPA023B], the “Potentiation of recombinant α2β3γ2 GABAARs, relative to chlordiazepoxide” value in data set [8] (2011) is listed as 38%.
